From PubChem BioAssay AID488910 (Broad Institute, 2010) come the findings set out here.

Hit rate of the full screen: of about 20,000 compounds, about 25 (0.1%) were called active.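 How the source made its calls: active means mean replicate protection from cytokine-induced ATP loss at least 50% and at least 75% of replicates each reaching 50%; inconclusive means meets only one of the two criteria, mean or replicate share; inactive means fails both the mean and replicate share criteria.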 The sample as a whole holds a higher share of actives than the screen did.

This assay in a line: protection of INS-1E cells from cytokine death, primary screen, ATP luminescence, single point (AID 488910). The settings on record: INS-1E cytokine-induced death, 48 h, at 10 µM, hits give high values, normalised: neutral wells 0, positive control 100. The procedure, abridged: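 Assay system: INS-1E rat cells / Quantity: 8000 cells per well / Medium: RPMI without phenol red, 5% FBS / Probe or stimulus: three-cytokine cocktail (IFN-γ, TNF-α, IL-1β) / Dosing: one compound concentration, pin transfer / Timing: 48 h co-treatment, 10 min post-lysis read / Technique: CellTiter-Glo luminescence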
On to `CC(C)NC(=O)Nc1cccc2c1O[C@@H](CN(C)Cc1ccc(C(=O)O)cc1)[C@@H](C)CN([C@H](C)CO)C2=O`, for which the protection from cytokine-induced ATP loss is 5.94% (inactive). Turning to `C[C@@H]1CN([C@@H](C)CO)C(=O)c2cc(NC(=O)Cn3cnnn3)ccc2O[C@H]1CN(C)Cc1ccc(C(F)(F)F)cc1`, the protection from cytokine-induced ATP loss is -4.67% (inactive).

For the molecule `C[C@@H]1CN([C@H](C)CO)C(=O)c2cc(NC(=O)CCCCCC(=O)Nc3ccccc3N)ccc2O[C@@H]1CN(C)Cc1ccncc1`, the protection from cytokine-induced ATP loss was 6.45% (inactive). On to `Cc1noc(C)c1S(=O)(=O)N(C)C[C@H]1OCCCC[C@@H](C)Oc2ccc(NC(=O)C3CCCCC3)cc2C(=O)N([C@H](C)CO)C[C@@H]1C`, for which the protection from cytokine-induced ATP loss was 8.15% (inactive). As for `C[C@@H]1CN([C@H](C)CO)C(=O)c2cc(NC(=O)CCCCCC(=O)Nc3ccccc3N)ccc2O[C@H]1CN(C)C(=O)Nc1ccc(C(F)(F)F)cc1`, the protection from cytokine-induced ATP loss is 1.3% (inactive). On to `Cc1ccc(S(=O)(=O)Nc2ccc3c(c2)C(=O)N([C@H](C)CO)C[C@H](C)[C@H](CN(C)Cc2ccc(C(=O)Nc4ccccc4N)cc2)OCCCC[C@@H](C)O3)cc1`, for which the protection from cytokine-induced ATP loss was 1.83% (inactive).

`COc1ccc(S(=O)(=O)N(C)C[C@H]2Oc3ccc(NC(=O)Nc4c(C)noc4C)cc3CC(=O)N([C@@H](C)CO)C[C@H]2C)cc1`: the protection from cytokine-induced ATP loss was 6.69% (inactive).

On to `C[C@@H]1CN([C@H](C)CO)C(=O)c2cccc(NC(=O)C3CCCCC3)c2O[C@@H]1CN(C)C(=O)NC1CCCCC1`, for which the protection from cytokine-induced ATP loss was 6.03% (inactive). `Cc1ccc(S(=O)(=O)N(C)C[C@@H]2Oc3ccc(N(C)C)cc3C(=O)N([C@@H](C)CO)C[C@H]2C)cc1`: the protection from cytokine-induced ATP loss was -1.09% (inactive). Consider `Cc1noc(C)c1NC(=O)N(C)C[C@@H]1Oc2ccc(NS(=O)(=O)c3ccc(Cl)cc3)cc2C(=O)N([C@@H](C)CO)C[C@H]1C`, for which the protection from cytokine-induced ATP loss was 5.78% (inactive). As to `C[C@H]1CN([C@@H](C)CO)C(=O)c2cc(NC(=O)Cn3cnnn3)ccc2O[C@H]1CN(C)Cc1ccc(C(=O)O)cc1`, the protection from cytokine-induced ATP loss is 1.96% (inactive). `COC(=O)CCCCCCC(=O)N/N=C/c1c(OC)cc(O)cc1OC`: the protection from cytokine-induced ATP loss is 3.27% (inactive). Under `C[C@@H]1CN([C@H](C)CO)C(=O)c2cccc(NC(=O)c3cnccn3)c2O[C@@H]1CN(C)Cc1ccncc1` stands 3.26% (inactive); under `O=C(N/N=C/c1c[nH]c2ccccc12)c1ccccc1O`, -18.7% (inactive).

In the case of `C[C@@H]1CN([C@@H](C)CO)C(=O)c2cc(NS(=O)(=O)c3ccc(Cl)cc3)ccc2O[C@H]1CN(C)C(=O)Nc1ccc(C(F)(F)F)cc1`, the protection from cytokine-induced ATP loss is -4.38% (inactive). Turning to `C[C@@H]1CN([C@H](C)CO)C(=O)Cc2cc(NC(=O)C3CCCCC3)ccc2O[C@@H]1CN(C)Cc1ccc(C(F)(F)F)cc1`, the protection from cytokine-induced ATP loss was -23.1% (inactive). In the case of `Cc1ccc(S(=O)(=O)N(C)C[C@H]2Oc3ccc(NS(=O)(=O)c4ccccc4)cc3CC(=O)N([C@@H](C)CO)C[C@H]2C)cc1`, the protection from cytokine-induced ATP loss was -6.07% (inactive). Turning to `CC(C)NC(=O)Nc1ccc2c(c1)C(=O)N([C@@H](C)CO)C[C@@H](C)[C@H](CN(C)Cc1ccc(-c3ccccc3)cc1)O2`, the protection from cytokine-induced ATP loss is -8.83% (inactive).

`C[C@@H]1CN([C@@H](C)CO)C(=O)c2cccc(NC(=O)Nc3cccc4ccccc34)c2O[C@@H]1CN(C)CC1CC1`: the protection from cytokine-induced ATP loss was 2.15% (inactive). Turning to `Cc1noc(C)c1NC(=O)Nc1cccc2c1O[C@H](CN(C)C(=O)Nc1ccccc1)[C@@H](C)CN([C@H](C)CO)C2=O`, the protection from cytokine-induced ATP loss was 6.69% (inactive). As for `C[C@H](CO)N1C[C@H](C)[C@H](CN(C)Cc2ccccc2)Oc2ccc(NC(=O)Cc3ccccc3)cc2C1=O`, the protection from cytokine-induced ATP loss is 0.0546% (inactive).

`Cc1ccc(S(=O)(=O)Nc2ccc3c(c2)C(=O)N([C@H](C)CO)C[C@H](C)[C@@H](CN(C)C(=O)Nc2ccc4c(c2)OCO4)OCCCC[C@@H](C)O3)cc1`: the protection from cytokine-induced ATP loss is -3.08% (inactive). Regarding `Cc1noc(C)c1NC(=O)N(C)C[C@H]1Oc2c(NS(=O)(=O)c3cccs3)cccc2C(=O)N([C@@H](C)CO)C[C@@H]1C`, the protection from cytokine-induced ATP loss was 3.62% (inactive). `C[C@H](CO)N1C[C@H](C)[C@H](CN(C)S(C)(=O)=O)Oc2ccc(NC(=O)Nc3ccc(F)cc3)cc2C1=O`: the protection from cytokine-induced ATP loss was 2.55% (inactive). As for `CNC[C@H]1Oc2ccc(NC(=O)C3CCCCC3)cc2C(=O)N([C@H](C)CO)C[C@@H]1C`, the protection from cytokine-induced ATP loss was 1.62% (inactive). Under `C[C@@H]1CCCCO[C@H](CN(C)CC2CC2)[C@@H](C)CN([C@H](C)CO)C(=O)c2cc(NC(=O)Cc3ccccc3)ccc2O1` stands -0.194% (inactive); under `C[C@H](CO)N1C[C@H](C)[C@H](CN(C)Cc2ccc(Oc3ccccc3)cc2)Oc2c(NC(=O)CCCCCC(=O)Nc3ccccc3N)cccc2C1=O`, -9.83% (inactive). In the case of `C[C@@H]1CN([C@H](C)CO)C(=O)c2cccc(NC(=O)Nc3ccccc3)c2O[C@H]1CN(C)Cc1ccccc1`, the protection from cytokine-induced ATP loss was 3.52% (inactive). To `CC(C)NC(=O)N(C)C[C@H]1Oc2c(NC(=O)Nc3ccc(F)cc3)cccc2C(=O)N([C@@H](C)CO)C[C@@H]1C` belongs 12.3% (inactive); to `C[C@H]1CN([C@@H](C)CO)C(=O)c2cccc(NC(=O)Nc3ccccc3)c2O[C@H]1CN(C)C(=O)Nc1cccc2ccccc12`, 6.53% (inactive); to `C[C@@H]1CN([C@H](C)CO)C(=O)Cc2cc(NC(=O)Cn3cnnn3)ccc2O[C@H]1CN(C)Cc1ccc(Cl)c(Cl)c1`, 4.05% (inactive). With `C[C@@H]1CN([C@H](C)CO)C(=O)c2cccc(NC(=O)CCCCCC(=O)Nc3ccccc3N)c2O[C@H]1CN(C)CC1CCCCC1`, the protection from cytokine-induced ATP loss is 4.11% (inactive).

With `COc1ccc(NC(=O)N(C)C[C@@H]2Oc3c(NS(C)(=O)=O)cccc3C(=O)N([C@H](C)CO)C[C@H]2C)cc1`, the protection from cytokine-induced ATP loss is 3.08% (inactive). Consider `C[C@@H]1CN([C@@H](C)CO)C(=O)Cc2cc(NC(=O)C3CCCCC3)ccc2O[C@@H]1CN(C)C(=O)Nc1ccc(C(F)(F)F)cc1`, for which the protection from cytokine-induced ATP loss was -12.7% (inactive). For `Cc1ccc(S(=O)(=O)Nc2ccc3c(c2)C(=O)N([C@@H](C)CO)C[C@H](C)[C@H](CN(C)C(=O)Nc2ccc(C(F)(F)F)cc2)O3)cc1`, the protection from cytokine-induced ATP loss was -7.22% (inactive). `COc1ccc(NC(=O)N(C)C[C@H]2Oc3c(NC(=O)C4CC4)cccc3C(=O)N([C@@H](C)CO)C[C@@H]2C)cc1`: the protection from cytokine-induced ATP loss is -1.85% (inactive).
